A word on the pIC50: it is the negative decadic logarithm of the IC50, by convention in mol/L.

pIC50: −log10 of the molar value.

IC50 and Activity data for 19 compounds are collected here from ChEMBL document CHEMBL1926595, “Design and synthesis of 4,6-substituted-(diaphenylamino)quinazolines as potent EGFR inhibitors with antitumor activity” (Bioorg Med Chem, 2012).

The nature of assay [1]: Antiproliferative activity against human A16-F10 cells after 48 hrs by MTT assay. Conditions: A16-F10, 48 h. In kind it is functional, cell-based. An outline of the steps: (§1)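 Cells were seeded at 7 × 10³ per well and, after 24 h, exposed while growing exponentially to a range of concentrations for 48 h. MTT (5 mg/mL stock in PBS) was added for 6 h, followed by 10% SDS in 0.01 N HCl for a further 4 h at 37 °C, then absorbance read at 570 nm. Survival was taken as % of untreated cells. IC50 came from 6-well replicates in at least two independent experiments.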
Background: Formazan colour is commonly taken as a measure of viable cells.

Assay [2] concerns HepG2. The assay can be described thus: Antiproliferative activity against human HepG2 cells after 48 hrs by MTT assay. In kind it is functional, cell-based. Conditions: HepG2, 48 h. An outline of the steps:
as §1

In assay [3] the target is Epidermal growth factor receptor (Homo sapiens, UniProt P00533). Nature of the assay: Inhibition of EGFR expressed in baculovirus infected Sf9 cells assessed as inhibition of autophosphorylation preincubated for 10 mins measured after 1 hr by DELFIA/Time-Resolved Fluorometry.
Assay [4] has as its system HepG2. The assay can be described thus: Induction of apoptosis in human HepG2 cells assessed as apoptotic cells at 2 uM after 3 days using annexin-V/PI double staining by flow cytometry (reference value: 0.98%). The class given is functional. Background: A flow cytometer gives signals particle by particle.
The subject of assay [5] is HepG2. Nature of the assay: Induction of apoptosis in human HepG2 cells assessed as apoptotic cells at 1 uM after 3 days using annexin-V/PI double staining by flow cytometry (reference value: 0.98%). The class given is functional.
The subject of assay [6] is HepG2. Nature of the assay: Induction of apoptosis in human HepG2 cells after 3 days using annexin-V/PI double staining by flow cytometry. In kind it is functional, cell-based.

Chain of Epidermal growth factor receptor (P00533 whole entry): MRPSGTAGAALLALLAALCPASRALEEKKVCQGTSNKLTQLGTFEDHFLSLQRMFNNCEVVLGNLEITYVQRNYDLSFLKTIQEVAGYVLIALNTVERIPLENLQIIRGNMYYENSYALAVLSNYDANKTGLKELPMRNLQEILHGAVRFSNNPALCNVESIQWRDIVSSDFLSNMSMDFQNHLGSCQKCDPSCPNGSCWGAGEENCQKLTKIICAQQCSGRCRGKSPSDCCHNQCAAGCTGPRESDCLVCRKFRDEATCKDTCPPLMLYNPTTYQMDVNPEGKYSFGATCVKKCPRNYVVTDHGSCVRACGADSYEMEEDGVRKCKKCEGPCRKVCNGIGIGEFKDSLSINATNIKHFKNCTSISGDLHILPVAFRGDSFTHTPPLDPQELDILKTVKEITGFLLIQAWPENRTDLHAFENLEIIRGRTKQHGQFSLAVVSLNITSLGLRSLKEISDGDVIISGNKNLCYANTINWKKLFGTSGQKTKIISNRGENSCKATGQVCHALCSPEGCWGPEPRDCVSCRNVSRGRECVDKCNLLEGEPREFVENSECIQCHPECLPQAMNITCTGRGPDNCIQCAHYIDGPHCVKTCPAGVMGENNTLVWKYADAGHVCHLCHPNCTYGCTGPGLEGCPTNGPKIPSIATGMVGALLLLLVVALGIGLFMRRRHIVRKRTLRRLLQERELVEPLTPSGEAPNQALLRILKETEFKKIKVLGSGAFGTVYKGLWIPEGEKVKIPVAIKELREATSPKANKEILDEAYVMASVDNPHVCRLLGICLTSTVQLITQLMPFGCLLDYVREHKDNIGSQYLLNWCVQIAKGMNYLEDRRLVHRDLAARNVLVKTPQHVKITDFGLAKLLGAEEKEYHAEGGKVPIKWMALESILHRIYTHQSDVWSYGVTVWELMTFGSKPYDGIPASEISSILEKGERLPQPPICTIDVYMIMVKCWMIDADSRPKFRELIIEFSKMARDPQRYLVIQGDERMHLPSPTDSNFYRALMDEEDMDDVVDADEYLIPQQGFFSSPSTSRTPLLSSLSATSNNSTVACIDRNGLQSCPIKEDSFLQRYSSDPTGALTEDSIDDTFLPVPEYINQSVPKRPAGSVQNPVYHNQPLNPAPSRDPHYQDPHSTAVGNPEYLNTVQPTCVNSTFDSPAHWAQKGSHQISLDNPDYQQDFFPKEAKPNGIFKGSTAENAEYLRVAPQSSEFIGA

For the compound `COc1ccc(CNc2ccc3ncnc(Nc4cccc(Cl)c4)c3c2)cc1`, the pIC50 in assay [1] was 5.07; in assay [2] it was 5.28.

As to `COc1ccc(CNc2ccc3ncnc(Nc4cccc(Br)c4)c3c2)cc1`, the values for the pIC50 in assay [1] and in assay [2] were 4.98 and 5.27, respectively.

With `Clc1cccc(Nc2ncnc3ccc(NCc4ccccc4Br)cc23)c1`, the negative logarithm of the IC50 (pIC50) was 5.23 in assay [1] and 5.38 in assay [2].

`Oc1ccccc1CNc1ccc2ncnc(Nc3cccc(Br)c3)c2c1`: the pIC50 in assay [1] was 5.73; in assay [2] it was 5.90; in assay [3] it was 5.49.

For `Clc1ccc(CNc2ccc3ncnc(Nc4cccc(Cl)c4)c3c2)cc1`, the figures for the pIC50 in assay [1], in assay [2] and in assay [3] were 5.57, 5.75 and 5.36, respectively.

For `Fc1ccc(CNc2ccc3ncnc(Nc4cccc(Cl)c4)c3c2)cc1`, the negative-log IC50 (pIC50) in assay [1] is 5.53; in assay [2], 5.57.

For the compound `Brc1cccc(Nc2ncnc3ccc(NCc4ccccc4Br)cc23)c1`, the negative-log IC50 (pIC50) was 5.36 in assay [1] and 5.56 in assay [2].

On to `Clc1cccc(Nc2ncnc3ccc(NCc4ccc(Br)cc4)cc23)c1`, for which the pIC50 in assay [1] was 5.40; in assay [2], 5.42; in assay [3], 5.25.

Take `C#Cc1cccc(Nc2ncnc3cc(OCCOC)c(OCCOC)cc23)c1` [ERLOTINIB]: the negative logarithm of the IC50 (pIC50) in assay [1] is 7.70.

For the compound `COc1ccccc1CNc1ccc2ncnc(Nc3cccc(Br)c3)c2c1`, the negative-log IC50 (pIC50) in assay [1] is 4.90; in assay [2], 5.05; in assay [3] it was 4.95.

For the compound `Brc1ccc(CNc2ccc3ncnc(Nc4cccc(Br)c4)c3c2)cc1`, the negative-log IC50 (pIC50) is 5.66 in assay [1], 5.85 in assay [2] and 5.50 in assay [3].

As for `Fc1ccc(CNc2ccc3ncnc(Nc4cccc(Br)c4)c3c2)cc1`, the values for the negative-log IC50 (pIC50) in assay [1] and in assay [2] were 5.68 and 5.75, respectively.

Regarding `Clc1ccc(CNc2ccc3ncnc(Nc4cccc(Br)c4)c3c2)cc1`, the pIC50 in assay [1] is 5.74; in assay [2], 6.04; in assay [3], 5.79.

Regarding `Oc1ccc(CNc2ccc3ncnc(Nc4cccc(Br)c4)c3c2)cc1`, the Activity in assay [4] is 54.2%; in assay [5], 20.8%; in assay [6] it was “Dose-dependent effect”. In addition, the pIC50 in assay [1] was 6.23; in assay [2], 6.55.

Turning to `Oc1ccc(CNc2ccc3ncnc(Nc4cccc(Cl)c4)c3c2)cc1`, the pIC50 in assay [1] is 5.80; in assay [2], 5.82; in assay [3], 5.73.

In the case of `Clc1ccccc1CNc1ccc2ncnc(Nc3cccc(Br)c3)c2c1`, the values for the negative-log IC50 (pIC50) in assay [1] and in assay [2] were 5.43 and 5.74, respectively.

For the compound `Oc1ccccc1CNc1ccc2ncnc(Nc3cccc(Cl)c3)c2c1`, the pIC50 in assay [1] is 5.50; in assay [2] it was 5.68; in assay [3] it was 5.45.

Consider `COc1ccccc1CNc1ccc2ncnc(Nc3cccc(Cl)c3)c2c1`, for which the figures for the pIC50 in assay [1], in assay [2] and in assay [3] were 4.83, 5.01 and 4.86, respectively.

On to `Clc1cccc(Nc2ncnc3ccc(NCc4ccccc4Cl)cc23)c1`, for which the pIC50 in assay [1] was 5.15; in assay [2] it was 5.27.
